One data set deals with MCF7. The experiment in a line: Cytotoxicity against human MCF7 cells after 48 hrs by MTT assay. In kind it is functional, cell-based. The settings on record: for IC50: MCF7, 48 h. A digest of the protocol: (§1)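 Antiproliferative screen in human tumour lines; IC50 values derived, with cisplatin as positive control.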
A general note: Tetrazolium dyes change colour on reduction, which living cells bring about.

In another data set the test system is A549. The experiment in a line: Cytotoxicity against human A549 cells after 48 hrs by MTT assay. The settings on record: A549, 48 h. In kind it is functional, cell-based. A digest of the protocol: as §1
For the next data set, the system named is K562. The experiment in a line: Cytotoxicity against human K562 cells after 48 hrs by MTT assay. In kind it is functional, cell-based. The settings on record: for IC50: K562, 48 h. In short, it runs like this:
as §1

The subject of a further data set is HeLa. As to the kind of experiment: Cytotoxicity against human HeLa cells after 48 hrs by MTT assay. In kind it is functional, cell-based. In short, it runs like this: as §1
For data set [1], the system named is DNA. The experiment in a line: Binding affinity to calf thymus DNA assessed as intercalation at 20 uM after 10 mins measured at 350 to 500 nm wavelength by circular dichroism spectroscopic analysis. The data set is classed as nucleic-acid assay. The settings on record: Bos taurus. In short, it runs like this: (§2)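 Circular dichroism: spectra of Ct-DNA (5.0 × 10^-5 M) recorded with or without compound (2.0 × 10^-5 M). Buffer was 10 mM phosphate pH 7.4 with 50 mM NaCl and 2% DMSO, at 25 °C.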
Background: Circular dichroism is the unequal absorption of left and right circularly polarised light.

For data set [2], the system named is DNA. The experiment in a line: Binding affinity to calf thymus DNA after 10 mins by Stern-Volmer plot analysis. The settings on record: Bos taurus. In kind it is nucleic-acid assay. A digest of the protocol: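 Fluorescence titration: 5.0 × 10^-5 M compound in 10 mM phosphate buffer pH 7.4 with 50 mM NaCl and 2% DMSO at 25 °C, Ct-DNA added stepwise. Excitation wavelength set per compound (318–339 nm); excitation and emission slits 10.0 nm; emission read near 455 nm. F/F0 plotted against Ct-DNA concentration and analysed by Stern–Volmer plot.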

In data set [3] the test system is DNA. The experiment in a line: Binding affinity to calf thymus DNA assessed as melting temperature at 5 uM after 10 mins by thermal denaturation assay (reference value: 67 degC). In kind it is nucleic-acid assay. The settings on record: Bos taurus.
A short description of data set [4]: Cytotoxicity against mouse skull osteoblasts at 20 uM after 48 hrs by MTT assay relative to control. In kind it is cell-based. The settings on record: osteoblast. A digest of the protocol:
(§3)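 Primary osteoblasts were isolated from newborn mouse skull and exposed to compounds at five concentrations for 48 h. Induced cell death was measured by MTT assay and expressed as % cytotoxicity.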

For data set [5], the system named is DNA. The experiment in a line: Binding affinity to calf thymus DNA assessed as decrease in intensity of negative band at 20 uM after 10 mins measured at 246 nm wavelength by circular dichroism spectroscopic analysis. The data set is classed as nucleic-acid assay. The settings on record: Bos taurus. In short, it runs like this:
as §2

Data set [6] relates to DNA. The experiment in a line: Binding affinity to calf thymus DNA assessed as hyperchromicity at 10 uM after 10 mins by UV-vis spectrophotometric analysis. In kind it is nucleic-acid assay. The settings on record: Bos taurus. In short, it runs like this: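 UV–vis absorption titration: 1.0 × 10^-5 M compound in 10 mM phosphate buffer pH 7.4 with 50 mM NaCl and 2% DMSO at 25 °C, with increasing Ct-DNA. Spectral changes were followed, and binding was fitted at the absorption maximum.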

The test system of data set [7] is DNA. The experiment in a line: Binding affinity to calf thymus DNA assessed as increase in intensity of positive band at 20 uM after 10 mins measured at 277 nm wavelength by circular dichroism spectroscopic analysis. The data set is classed as nucleic-acid assay. The settings on record: Bos taurus. In short, it runs like this:
as §2

Data set [8] is described as follows: Cytotoxicity against mouse skull osteoblasts at 100 uM after 48 hrs by MTT assay relative to control. The data set is classed as cell-based. The settings on record: osteoblast. In short, it runs like this: as §3
Data set [9] in a line: Cytotoxicity against mouse skull osteoblasts at 10 uM after 48 hrs by MTT assay relative to control. The data set is classed as cell-based. The settings on record: osteoblast. In short, it runs like this:
as §3

A short description of data set [10]: Cytotoxicity against mouse skull osteoblasts at 1 uM after 48 hrs by MTT assay relative to control. The data set is classed as cell-based. The settings on record: osteoblast. A digest of the protocol:
as §3

Data set [11] is described as follows: Cytotoxicity against mouse skull osteoblasts at 40 uM after 48 hrs by MTT assay relative to control. In kind it is cell-based. The settings on record: osteoblast. A digest of the protocol:
as §3

The test system of data set [12] is DNA. As to the kind of experiment: Binding affinity to calf thymus DNA assessed as change in melting temperature at 5 uM after 10 mins by thermal denaturation assay. In kind it is nucleic-acid assay. The settings on record: Bos taurus.

The structures appear in SMILES notation. Activity calls are given as the source filed them. No cut-off for these calls is given here.

In general, IC50 refers to the midpoint of a concentration-inhibition curve. The low end stands for inhibition by little substance, the high end for a need for much substance. What is called Tm is the temperature at which the thermal transition is half complete. Usually ΔTm stands for the change in melting temperature against a reference sample.

On to `O=c1oc2cc(OCCN3CCOCC3)ccc2c(-c2ccccc2)c1-c1ccc(OCCN2CCOCC2)cc1`, for which the IC50 in the data set on MCF7, in the data set on A549, in the data set on K562 and in the data set with HeLa was greater than 100 µM each time.
On to `O=c1oc2ccccc2c(-c2ccc(OCCN3CCCCC3)cc2)c1-c1ccc(OCCN2CCCCC2)cc1`, for which the IC50 with MCF7 came to 4.29 µM; with A549 it was 7.28 µM; with K562 it was 5.44 µM; in the data set on HeLa, 4.36 µM. Besides, the result in the data set on DNA [1], with DNA [5] and in the data set on DNA [7] was Active. The same compound came in with a Kb with DNA [2] of 1.2 ×10⁴ /M. The Tm with DNA [3] was 70 °C. Further, the Activity was 10.6% in data set [4]; 16% with DNA [6]; 40.3% in data set [8]; 1.6% in data set [9]; -3.2% in data set [10]; 22.3% in [11]. Also, in the data set on DNA [12], the ΔTm was 3 °C.
In the case of `CCN(CC)CCOc1ccc(-c2c(-c3ccccc3)c3ccc(OCCN(CC)CC)cc3oc2=O)cc1`, the IC50 in the data set with MCF7 was 5.95 µM; in the data set on A549, 8.97 µM; with K562, 2.73 µM; in the data set on HeLa, 9.58 µM. Further, the result in the data set with DNA [1], in the data set with DNA [5] and in the data set on DNA [7] was Active. In the data set with DNA [2], this compound registered a Kb of 6 ×10³ /M. Further, the Tm in the data set with DNA [3] is 68.8 °C. Besides, the Activity in data set [4] was 3.7%; in the data set on DNA [6], 8%; in data set [8], 31.7%; in data set [9] it was -1.5%; in data set [10], -7.2%; in [11], 15.8%. Further, the ΔTm in the data set on DNA [12] turned out to be 1.7 °C.
Consider `CN1CCN(CCOc2ccc(-c3c(-c4ccccc4)c4ccc(OCCN5CCN(C)CC5)cc4oc3=O)cc2)CC1`, for which the IC50 in the data set on MCF7 worked out at 3.47 µM; with A549, 4.7 µM; with K562 it was 3.23 µM; in the data set with HeLa, 3.68 µM. In addition, the result with DNA [1], in the data set on DNA [5] and in the data set on DNA [7] was Active. Also, the Kb with DNA [2] was 5.2 ×10³ /M. Moreover, in the data set with DNA [3], the Tm was determined as 69.2 °C. Further, the Activity was 3.2% in data set [4]; 8% in the data set with DNA [6]; 31.6% in data set [8]; 0.6% in [9]; -2.4% in data set [10]; 14.6% in [11]. For the same compound, the ΔTm in the data set with DNA [12] was found to be 2.2 °C.
As to `CN1CCN(CCOc2ccc(-c3c(-c4ccc(OCCN5CCN(C)CC5)cc4)c4ccccc4oc3=O)cc2)CC1`, the 50% inhibitory concentration (IC50) is 78.3 µM in the data set with MCF7, 55.6 µM in the data set on A549, 53.2 µM with K562 and 60.5 µM with HeLa. Moreover, the result in the data set on DNA [1], in the data set on DNA [5] and with DNA [7] was Active. This compound displayed a Kb with DNA [2] of 1.4 ×10⁴ /M. In the data set with DNA [3], the Tm worked out at 71 °C. Also, in the data set on DNA [6], the Activity was 17%. Also, in the data set on DNA [12], the ΔTm turned out to be 4 °C.
Consider `CCN(CC)CCOc1ccc(-c2c(-c3ccc(OCCN(CC)CC)cc3)c3ccccc3oc2=O)cc1`, for which the IC50 came out at 50.1 µM in the data set with MCF7, 46.3 µM with A549, 56.2 µM with K562 and 45.2 µM with HeLa. Further, the outcome in the data set on DNA [1], with DNA [5] and in the data set with DNA [7] was Active. Also, the Kb in the data set on DNA [2] stood at 1 ×10⁴ /M. For the same compound, the midpoint of thermal melting (Tm) with DNA [3] is 71.5 °C. In addition, the Activity in the data set with DNA [6] came out at 17%. In addition, the ΔTm in the data set on DNA [12] was 4.5 °C.
Turning to `O=c1oc2cc(O)ccc2c(-c2ccccc2)c1-c1ccc(O)cc1`, the outcome with MCF7 and in the data set with K562 was inactive.
In the case of `CN(C)CCOc1ccc(-c2c(-c3ccc(OCCN(C)C)cc3)c3ccccc3oc2=O)cc1`, the IC50 in the data set with MCF7 is 71.6 µM; in the data set with A549, greater than 100 µM; in the data set on K562, 99.6 µM; in the data set on HeLa, greater than 100 µM.
As to `O=c1oc2ccccc2c(-c2ccc(OCCN3CCCC3)cc2)c1-c1ccc(OCCN2CCCC2)cc1`, the IC50 in the data set on MCF7 amounted to 16.6 µM; in the data set with A549, 8.79 µM; with K562, 7.54 µM; with HeLa it was 8.25 µM. Also, the Activity in data set [4] was 8.4%; in data set [8], 39.5%; in data set [9] it was -0.5%; in data set [10], 0.1%; in data set [11], 20.4%.
For the compound `O=c1oc2ccccc2c(-c2ccc(O)cc2)c1-c1ccc(O)cc1`, the result in the data set with MCF7 and in the data set on K562 was inactive.
As to `O=c1oc2cc(OCCN3CCCC3)ccc2c(-c2ccccc2)c1-c1ccc(OCCN2CCCC2)cc1`, the IC50 worked out at 6.63 µM with MCF7, 7.35 µM with A549, 5.46 µM in the data set on K562 and 4.7 µM with HeLa. The Activity is listed as 5.2% in [4]; 32.8% in data set [8]; -5.6% in data set [9]; -2.5% in data set [10]; 16.4% in [11].
With `CN(C)CCOc1ccc(-c2c(-c3ccccc3)c3ccc(OCCN(C)C)cc3oc2=O)cc1`, the IC50 in the data set with MCF7 worked out at 6.99 µM; in the data set on A549, 9.13 µM; in the data set with K562, 7.19 µM; in the data set on HeLa, 8.49 µM. Further, the Activity in data set [4] is on record as 4.3%; in data set [8], 31.5%; in [9] it was -0.2%; in [10], -0.6%; in [11], 13.8%.
Regarding `O=c1oc2cc(OCCN3CCCCC3)ccc2c(-c2ccccc2)c1-c1ccc(OCCN2CCCCC2)cc1`, the IC50 in the data set with MCF7 is 6.53 µM; in the data set with A549, 5.21 µM; in the data set with K562, 4.9 µM; in the data set with HeLa, 5.08 µM. Besides, the result in the data set with DNA [1], in the data set on DNA [5] and in the data set on DNA [7] was Active. Also, the Kb in the data set on DNA [2] is 7 ×10³ /M. Besides, the Tm in the data set with DNA [3] worked out at 68.2 °C. Moreover, the Activity in [4] is 4.9%; in the data set with DNA [6] it was 6%; in [8], 33.4%; in data set [9], 3.7%; in data set [10], -6.5%; in [11], 18.6%. In the data set on DNA [12], the ΔTm was 1.2 °C.
For the compound `O=c1oc2ccccc2c(-c2ccc(OCCN3CCOCC3)cc2)c1-c1ccc(OCCN2CCOCC2)cc1`, the IC50 in the data set with MCF7, with A549, in the data set on K562 and with HeLa was greater than 100 µM in each case.

The values above are taken from ChEMBL document CHEMBL3112392, “Cytotoxicity and DNA binding property of triphenylethylene-coumarin hybrids with two amino side chains” (Bioorg Med Chem Lett, 2014).
